From ChEMBL document CHEMBL2163298, “Inhibition of human topoisomerases I and II by simocyclinone D8” (J Nat Prod, 2012)
Active and inactive are the calls of the source. The calls are words filed in the database; no cut-off is given here.

Key:
[1] = target: DNA topoisomerase 2-alpha (Homo sapiens) (UniProt P11388); test: Inhibition of human topoisomerase 2-mediated plasmid DNA cleavage at 25 to 200 uM after 10 mins by agarose gel electrophoresis electrophoresis
Method in brief: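 Relaxed plasmid (0.3 μg) with 5 units human Topo II and 1 mM ATP at 37 °C for 10 min. Buffer: pH 8, 10 mM MgCl2. Stopped with 1% SDS, then EDTA and proteinase K at 50 °C for 60 min. Extracted and run on ethidium agarose gels.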

[2] = target: T1, DNA topoisomerase 1 (Homo sapiens) (UniProt P11387); test: Dissociation of human topo 1-CPT-DNA ternary complex assessed as reduction in nicked DNA formation at 160 uM after 10 mins by dilution DNA cleavage assay relative to untreated-control; parameters: scale not given: the % may be the effect or the level left
T1 sequence (whole entry): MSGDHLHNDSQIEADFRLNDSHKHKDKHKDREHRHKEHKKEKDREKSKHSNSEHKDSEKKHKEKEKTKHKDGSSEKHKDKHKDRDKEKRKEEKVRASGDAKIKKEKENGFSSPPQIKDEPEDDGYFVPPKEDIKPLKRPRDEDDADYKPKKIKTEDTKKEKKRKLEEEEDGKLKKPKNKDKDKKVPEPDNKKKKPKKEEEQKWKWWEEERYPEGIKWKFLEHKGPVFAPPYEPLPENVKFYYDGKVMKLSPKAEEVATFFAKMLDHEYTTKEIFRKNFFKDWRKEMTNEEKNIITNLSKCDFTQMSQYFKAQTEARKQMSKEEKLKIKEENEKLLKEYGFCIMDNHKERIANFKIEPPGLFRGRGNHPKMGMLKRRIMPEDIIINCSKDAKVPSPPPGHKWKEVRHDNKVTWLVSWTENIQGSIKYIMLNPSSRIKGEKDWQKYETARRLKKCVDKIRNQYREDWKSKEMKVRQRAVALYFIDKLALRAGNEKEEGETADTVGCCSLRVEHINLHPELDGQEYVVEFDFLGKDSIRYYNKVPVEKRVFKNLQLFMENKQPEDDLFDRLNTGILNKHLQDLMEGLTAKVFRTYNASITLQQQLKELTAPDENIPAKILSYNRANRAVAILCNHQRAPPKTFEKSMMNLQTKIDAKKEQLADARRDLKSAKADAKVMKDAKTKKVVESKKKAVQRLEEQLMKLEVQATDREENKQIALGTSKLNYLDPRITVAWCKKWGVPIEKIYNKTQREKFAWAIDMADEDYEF
Method in brief: (§1)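 Topo I cleavage mix (0.6 μg relaxed plasmid, 5 units human Topo I, 2.5 μM CPT), 37 °C 5 min. Then diluted 10-fold in drug-free buffer or buffer holding 2.5 μM CPT, 160 μM SD8, or both, 37 °C 10 min. SDS/EDTA/proteinase K workup. Nicked DNA normalized to the undiluted control; mean and absolute deviation of two assays.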

[3] = target: T1, DNA topoisomerase 1 (Homo sapiens); test: Dissociation of human topo 1-CPT-DNA ternary complex assessed as reduction in nicked DNA formation at 160 uM after 10 mins by dilution DNA cleavage assay in presence of 2.5 uM CPT; parameters: scale not given: the % may be the effect or the level left; method in brief: as §1
[4] = target: T1, DNA topoisomerase 1 (Homo sapiens); test: Dissociation of human topo 1-CPT-DNA ternary complex assessed as reduction in nicked DNA formation at 160 uM after 10 mins by dilution DNA cleavage assay; parameters: scale not given: the % may be the effect or the level left; method in brief: as §1
[5] = target: DNA topoisomerase 2-alpha (Homo sapiens) (UniProt P11388); test: Dissociation of human topo 2-etoposide-DNA ternary complex assessed as nicked DNA formation at 150 uM after 20 mins by two-step DNA cleavage assay; conditions: in the assay text read “linear DNA” for “nicked DNA”
Method in brief: (§2)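 Human Topo II with 7.5 μM etoposide on relaxed plasmid DNA (50 mM Tris-HCl pH 8, 10 mM MgCl2, 10 mM DTT, 1 mM ATP, BSA; 6-fold scale), 37 °C 5 min. Then 150 μM SD8 or 2% DMSO at 37 °C. Timed aliquots stopped with 1% SDS, then EDTA/proteinase K 50 °C 60 min. Linear DNA quantified on ethidium agarose gels.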

[6] = target: T1, DNA topoisomerase 1 (Homo sapiens); test: Dissociation of human topo 1-CPT-DNA ternary complex assessed as reduction in nicked DNA formation measuring remaining ternary complex at 150 uM after 20 mins by two-step DNA cleavage assay
Method in brief: (§3)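 Topo I with 7.5 μM CPT on relaxed plasmid DNA (6-fold scaled cleavage mix: 50 mM Tris-HCl pH 7.5, 1 mM MgCl2, 1 mM DTT, BSA), 37 °C 5 min. Then 150 μM SD8 or DMSO (2% final), continued at 37 °C. Aliquots taken at set times, stopped with 1% SDS, then EDTA/proteinase K 37 °C 15 min. Nicked DNA read on ethidium agarose gels.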

[7] = target: DNA topoisomerase 2-alpha (Homo sapiens) (UniProt P11388); test: Dissociation of human topo 2-etoposide-DNA ternary complex assessed as reduction in […] formation at 150 uM by two-step DNA cleavage assay; method in brief: as §2
[8] = target: T1, DNA topoisomerase 1 (Homo sapiens); test: Dissociation of human topo 1-CPT-DNA ternary complex assessed as reduction in nicked DNA formation at 150 uM by two-step DNA cleavage assay; parameters: scale not given: the % may be the effect or the level left; method in brief: as §3
[9] = target: DNA topoisomerase 2-alpha (Homo sapiens) (UniProt P11388); test: Inhibition of human topoisomerase 2-mediated plasmid DNA cleavage preincubated at 150 uM for 5 mins before addition of poison measured after 10 mins by agarose gel electrophoresis
Method in brief: (§4)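 Two-step assay at 4-fold scale: Topo I or human Topo II with 150 μM SD8, 37 °C 5 min. Aliquots then given 7.5 μM CPT (Topo I) or 7.5 μM etoposide (Topo II), 37 °C 10 min. Stopped with 1% SDS, then proteinase K (Topo I 37 °C 15 min; Topo II 50 °C 60 min). Gel readout.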

[10] = target: T1, DNA topoisomerase 1 (Homo sapiens); test: Inhibition of human topoisomerase 1-mediated plasmid DNA cleavage preincubated at 150 uM for 5 mins before addition of poison measured after 10 mins by agarose gel electrophoresis; method in brief: as §4
[11] = target: T1, DNA topoisomerase 1 (Homo sapiens); test: Inhibition of human topoisomerase 1-mediated plasmid DNA cleavage at 25 to 200 uM after 10 mins by agarose gel electrophoresis
Method in brief: (§5)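 Relaxed plasmid (0.3 μg) with 5 units human Topo I at 37 °C for 10 min. Buffer: pH 7.5, 1 mM MgCl2. Stopped with 1% SDS, then 25 mM EDTA and 100 μg/mL proteinase K, 37 °C 15 min. Phenol extraction, 1.2% agarose gel with ethidium bromide at 2 V/cm for 12 h. 5 μM CPT reaction as control.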

[12] = target: T1, DNA topoisomerase 1 (Homo sapiens); test: Stimulation of human topoisomerase 1-mediated plasmid DNA cleavage at 25 to 200 uM after 10 mins by agarose gel electrophoresis; method in brief: as §5
[13] = target: T1, DNA topoisomerase 1 (Homo sapiens); test: Ratio of CPT IC50 to compound IC50 for human topoisomerase 1-mediated relaxation of supercoiled pBR322 DNA
DNA topoisomerase 1 = target: T2, DNA topoisomerase 1 (Homo sapiens, UniProt P11387); test: Inhibition of human topoisomerase 1-mediated relaxation of supercoiled pBR322 DNA after 15 to 30 mins by agarose gel electrophoresis
T2 sequence (P11387 whole entry): T1 sequence (whole entry)
Method in brief: (§6)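 Supercoiled pBR322 (0.3 μg) relaxed by human Topo I (1 unit, 30 min; or 2 units, 15 min) or calf thymus Topo I (0.5 unit, 15 min), 37 °C. Buffer: 50 mM Tris-HCl pH 7.5, 1 mM MgCl2, 1 mM DTT, 50 μg/mL BSA. Stopped with 25 mM EDTA. Run on 1.2% agarose in TAE, ethidium-stained and quantified. IC50 taken from these gels.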

[14] = target: T1, DNA topoisomerase 1 (Homo sapiens); test: Inhibition of human topoisomerase 1-mediated relaxation of supercoiled pBR322 DNA at 50 to 400 uM after 15 to 30 mins by agarose gel electrophoresis in presence of 200 mM potassium glutamate
Method in brief: (§7)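 Human Topo I relaxation of supercoiled pBR322 at 37 °C, run as the standard assay. Mg2+ raised up to 1 mM, NaCl up to 100 mM, or potassium glutamate up to 200 mM. Products resolved on agarose gels.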

[15] = target: T1, DNA topoisomerase 1 (Homo sapiens); test: Inhibition of human topoisomerase 1-mediated relaxation of supercoiled pBR322 DNA at 50 to 400 uM after 15 to 30 mins by agarose gel electrophoresis in presence of 100 mM NaCl; method in brief: as §7
[16] = target: T1, DNA topoisomerase 1 (Homo sapiens); test: Inhibition of human topoisomerase 1-mediated relaxation of supercoiled pBR322 DNA at 50 to 400 uM after 15 to 30 mins by agarose gel electrophoresis in presence of 1 mM magnesium; method in brief: as §7
[17] = target: T3, Topoisomerase I (Bos taurus) (UniProt Q2HPH0); test: Inhibition of calf thymus topoisomerase 1-mediated relaxation of supercoiled pBR322 DNA after 15 mins by agarose gel electrophoresis; method in brief: as §6
T3 sequence (whole entry): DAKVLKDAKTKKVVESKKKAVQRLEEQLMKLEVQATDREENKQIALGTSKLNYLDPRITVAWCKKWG

[18] = target: DNA topoisomerase 2-alpha (Homo sapiens) (UniProt P11388); test: Inhibition of human topoisomerase 2-mediated relaxation of supercoiled pBR322 DNA at 50 to 400 uM after 30 mins by agarose gel electrophoresis
Method in brief: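 Human Topo II (2 units) relaxed 0.3 μg supercoiled pBR322 at 37 °C for 30 min. Stopped with 25 mM EDTA, 5 min. Analyzed on agarose gels.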

[19] = target: T1, DNA topoisomerase 1 (Homo sapiens); test: Inhibition of human topoisomerase 1-mediated relaxation of supercoiled pBR322 DNA at 50 to 400 uM after 15 to 30 mins by agarose gel electrophoresis; method in brief: as §6

DNA topoisomerase 2-alpha (Homo sapiens), sequence (P11388 whole entry): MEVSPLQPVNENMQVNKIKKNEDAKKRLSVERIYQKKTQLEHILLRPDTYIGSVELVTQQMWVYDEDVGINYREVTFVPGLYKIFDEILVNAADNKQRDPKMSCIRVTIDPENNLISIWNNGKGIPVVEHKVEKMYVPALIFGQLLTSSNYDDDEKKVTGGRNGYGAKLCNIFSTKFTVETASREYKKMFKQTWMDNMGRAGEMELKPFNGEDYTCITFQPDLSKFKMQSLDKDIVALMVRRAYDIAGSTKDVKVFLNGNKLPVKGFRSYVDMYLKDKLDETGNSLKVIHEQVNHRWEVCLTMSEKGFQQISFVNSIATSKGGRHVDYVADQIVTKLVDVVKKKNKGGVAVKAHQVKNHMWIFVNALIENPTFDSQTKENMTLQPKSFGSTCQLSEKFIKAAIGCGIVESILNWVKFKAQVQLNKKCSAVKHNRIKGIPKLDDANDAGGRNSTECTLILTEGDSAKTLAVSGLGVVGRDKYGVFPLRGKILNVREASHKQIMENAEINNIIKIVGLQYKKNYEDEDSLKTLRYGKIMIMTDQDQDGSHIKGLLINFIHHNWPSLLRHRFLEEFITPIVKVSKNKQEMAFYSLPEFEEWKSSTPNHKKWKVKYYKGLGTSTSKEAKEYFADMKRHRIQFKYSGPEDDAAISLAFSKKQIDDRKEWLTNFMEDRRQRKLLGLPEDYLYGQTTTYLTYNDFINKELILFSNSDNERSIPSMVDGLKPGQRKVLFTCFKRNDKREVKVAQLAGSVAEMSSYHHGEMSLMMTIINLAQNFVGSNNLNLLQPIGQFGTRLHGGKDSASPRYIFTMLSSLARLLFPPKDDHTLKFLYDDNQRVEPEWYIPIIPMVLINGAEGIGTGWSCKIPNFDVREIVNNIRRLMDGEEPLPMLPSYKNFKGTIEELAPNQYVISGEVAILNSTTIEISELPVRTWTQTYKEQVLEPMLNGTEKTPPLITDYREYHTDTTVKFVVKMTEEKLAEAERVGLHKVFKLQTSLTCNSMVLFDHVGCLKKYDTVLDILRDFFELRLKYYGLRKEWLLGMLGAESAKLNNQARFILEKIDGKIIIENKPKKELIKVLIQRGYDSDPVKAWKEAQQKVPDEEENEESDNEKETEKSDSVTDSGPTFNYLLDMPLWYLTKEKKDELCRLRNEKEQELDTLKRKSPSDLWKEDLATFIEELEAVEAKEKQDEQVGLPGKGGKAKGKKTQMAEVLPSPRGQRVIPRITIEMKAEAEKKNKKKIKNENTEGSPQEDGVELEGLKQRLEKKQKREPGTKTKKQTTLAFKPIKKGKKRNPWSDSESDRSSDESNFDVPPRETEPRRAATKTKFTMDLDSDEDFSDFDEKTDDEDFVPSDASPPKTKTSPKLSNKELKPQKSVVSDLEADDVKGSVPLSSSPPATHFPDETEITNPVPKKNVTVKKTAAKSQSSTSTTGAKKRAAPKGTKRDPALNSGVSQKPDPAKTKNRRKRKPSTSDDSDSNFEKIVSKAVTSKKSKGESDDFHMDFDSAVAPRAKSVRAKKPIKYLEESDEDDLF

inhibition [1]: Active
Activity [2]: 20%
Activity [3]: 46%
Activity [4]: 55%
Activity [5]: 107%
Activity [6]: 53%
Activity [7]: inactive
Activity [8]: 40%
inhibition [11]: Active
Activity [12]: inactive
Ratio IC50 [13]: 0.5
IC50 (DNA topoisomerase 1): 60 µM
inhibition [14]: Active
inhibition [15]: Active
inhibition [16]: Active
inhibition [17]: Active
inhibition [18]: Active
inhibition [19]: Active
SMILES: CC(=O)O[C@@H]1[C@@H](C)O[C@@H](c2ccc3c(c2O)[C@@H](O)[C@]24O[C@@]2(C3=O)[C@@]2(O)C(=O)C=C(C)C[C@@]2(O)C[C@@H]4O)C[C@H]1OC(=O)/C=C/C=C/C=C/C=C/C(=O)Nc1c(O)c2ccc(O)c(Cl)c2oc1=O [SIMOCYCLINONE D8]
inhibition [9]: Active
inhibition [10]: Active
